This passage reports EC50, APTT and Selectivity index results from ChEMBL document CHEMBL1126896, “Preparation and anti-HIV activity of O-acylated heparin and dermatan sulfate derivatives with low anticoagulant effect” (J Med Chem, 1993).

Assay [1] deals with MT4. Put plainly: Effective concentration to achieve 50% protection of MT-4 cells against the cytopathic effect of HIV-2. Format: functional, cell-based. A general note: Damage to the host cells serves as the signal in cytopathic effect assays.
The test system of assay [2] is HuT78. Put plainly: Giant-cell formation between persistently HIV-1 infected HUT-78 cells and uninfected MOLT-4 cells. Format: functional, cell-based. In short, it runs like this:
(§1)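 MOLT-4 cells were co-cultured with an equal number of HUT-78 cells persistently infected with HIV-1 IIIB or HIV-2 ROD, with varying compound concentrations. Syncytia were counted by flow cytofluorography after 24 h. EC50 is the concentration giving 50% protection against giant-cell formation.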

The nature of assay [3]: In vitro anticoagulant activity was determined by the clotting test of activated partial thromboplastin time (APTT) on a pool of human plasma; 1-2. Format: functional. The method in brief: (§2)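 Activated partial thromboplastin time clotting test on pooled human plasma, run on an automatic coagulometer. Activities were calculated according to the European Pharmacopoeia.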

In assay [4] the test system is MT4. Put plainly: Effective concentration to achieve 50% protection of MT-4 cells against the cytopathic effect of HIV-1. Format: functional, cell-based.
Assay [5] deals with Human immunodeficiency virus 1. Put plainly: Antiviral activity against HIV-1 infected with HIV-1HE. It is filed as functional, organism-based.
In assay [6] the test system is Human immunodeficiency virus 2. Put plainly: Antiviral activity against HIV-2 infected with LAV-2 EHO. Format: functional, organism-based.
For assay [7], the system named is Human immunodeficiency virus 2. Nature of the assay: Antiviral activity against HIV-2 infected with LAV-2 ROD. It is filed as functional, organism-based.
The nature of assay [8]: In vitro anticoagulant activity determined by clotting test of activated partial thromboplastin time (APTT) on a pool of human plasma. Format: functional. The method in brief:
as §2

In assay [9] the test system is MT4. Nature of the assay: Selectivity index for CC50 (cytotoxic concentration based on reduction of viability of mock-infected MT-4 cells) to that of EC50 against HIV-2. Format: functional. In short, it runs like this:
(§3)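 MT-4 cells at 3 × 10^5 cells/mL were infected with HIV-1 IIIB or HIV-2 ROD at 100 CCID50/mL, or mock-infected, alongside serial compound dilutions. Viability was read by MTT after 5 days at 37 °C. CC50 comes from mock-infected cells and EC50 from protection against cytopathicity. Index = CC50/EC50.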

The test system of assay [10] is MT4. Put plainly: Selectivity index for CC50 (cytotoxic concentration based on the reduction of the viability of mock-infected MT-4 cells) to that of EC50 against HIV-1. Format: functional. The method in brief: as §3
The test system of assay [11] is Human immunodeficiency virus 1. Nature of the assay: Antiviral activity against HIV-1 infected with HTLVIIIB (TIBO). Format: functional, organism-based.
For assay [12], the system named is Human immunodeficiency virus 1. Nature of the assay: Antiviral activity against HIV-1 infected with HTLVIIIB
It is filed as functional, organism-based.

The test system of assay [13] is Simian immunodeficiency virus. Put plainly: Antiviral activity against SIV. It is filed as functional, organism-based.
The test system of assay [14] is Human immunodeficiency virus 1. Put plainly: Antiviral activity against HIV-1 infected with […]. It is filed as functional, organism-based.
Assay [15] has as its system HuT78. Put plainly: Giant-cell formation between persistently HIV-2 infected HUT-78 cells and uninfected MOLT-4 cells. Format: functional, cell-based. In short, it runs like this: as §1
Where [16] appears, read: Homo sapiens, MT4, read-out: EC50.
Where [17] appears, read: Homo sapiens, HuT78, read-out: EC50.

What is called EC50 is the concentration at which the effect is half-maximal. With `COC1C(NC(C)=O)C(OC2C(C(=O)[O-])OC(OC3C(NC(C)=O)C(OC4C(C(=O)[O-])OC(C)C(O)C4O)OC(CO)C3OS(=O)(=O)[O-])C(O)C2O)OC(CO)C1OS(=O)(=O)[O-].[Na+].[Na+].[Na+].[Na+]` (centres undefined), the results for the EC50 in [1] (setting [16]), in [2] (setting [17]) and in assay [4] (setting [16]) were more than 625 µg/mL, more than 500 µg/mL and more than 625 µg/mL, respectively. In [3], this compound showed an APTT of 1 IU mg-1.

On to `CC(=O)OC/C(=C\C(=O)[O-])OC1OC(COS(=O)(=O)[O-])C(OC2OC(C(=O)[O-])C(OC3OC(COS(=O)(=O)[O-])C(OC4OC(C(=O)[O-])C(OC5OC(CS(=O)(=O)[O-])C(O)C(OC(C)=O)C5NS(=O)(=O)[O-])C(OC(C)=O)C4OS(=O)(=O)[O-])C(OC(C)=O)C3NS(=O)(=O)[O-])C(OC(C)=O)C2OS(=O)(=O)[O-])C(OC(C)=O)C1NS(=O)(=O)[O-].[Na+].[Na+].[Na+].[Na+].[Na+].[Na+].[Na+].[Na+].[Na+].[Na+].[Na+]` (centres undefined), for which the EC50 is 1.5 µg/mL in assay [5]; 0.59 µg/mL in [1] (setting [16]); 165 µg/mL in [2] (setting [17]); 4.3 µg/mL in [6]; 2.2 µg/mL in assay [7]; 0.6 µg/mL in assay [11]. Further, the EC50 is 0.5 µg/mL in assay [12], 7.4 µg/mL in assay [13], 0.53 µg/mL in [4] (setting [16]) and 1.3 µg/mL in assay [14]. Besides, in assay [8], the APTT is on record as 10 IU mg-1. Also, the results for the Selectivity index in [9] and in assay [10] were more than 847 and more than 943, respectively.

With `CCCC(=O)OC/C(=C\C(=O)OCc1ccccc1)OC1OC(COS(=O)(=O)[O-])C(OC2OC(C(=O)OCc3ccccc3)C(OC3OC(COS(=O)(=O)[O-])C(OC4OC(C(=O)OCc5ccccc5)C(OC5OC(COS(=O)(=O)[O-])C(O)C(OC(=O)CCC)C5NS(=O)(=O)[O-])C(OC(=O)CCC)C4OS(=O)(=O)[O-])C(OC(=O)CCC)C3NS(=O)(=O)[O-])C(OC(=O)CCC)C2OS(=O)(=O)[O-])C(OC(=O)CCC)C1NS(=O)(=O)[O-].[Na+].[Na+].[Na+].[Na+].[Na+].[Na+].[Na+].[Na+]` (centres undefined), the EC50 in assay [5] is 1.1 µg/mL; in [1] (setting [16]) it was 0.42 µg/mL; in assay [2] (setting [17]), 1 µg/mL; in assay [6], 1.3 µg/mL; in [7] it was 0.9 µg/mL; in assay [15] (setting [17]) it was 1 µg/mL. The EC50 in assay [11] came to 0.7 µg/mL; in assay [12], 0.2 µg/mL; in assay [13], 10.2 µg/mL; in [4] (setting [16]), 0.36 µg/mL; in [14], 0.2 µg/mL. The compound also gave an APTT in assay [8] of 4 IU mg-1. Besides, the Selectivity index is on record as more than 1190 in assay [9] and more than 1389 in [10].

For `O=C([O-])/C=C(\CO)OC1OC(COS(=O)(=O)[O-])C(OC2OC(C(=O)[O-])C(OC3OC(COS(=O)(=O)[O-])C(OC4OC(C(=O)[O-])C(OC5OC(COS(=O)(=O)[O-])C(O)C(O)C5NS(=O)(=O)[O-])C(O)C4OS(=O)(=O)[O-])C(O)C3NS(=O)(=O)[O-])C(O)C2OS(=O)(=O)[O-])C(O)C1NS(=O)(=O)[O-].[Na+].[Na+].[Na+].[Na+].[Na+].[Na+].[Na+].[Na+].[Na+].[Na+].[Na+]` (stereo in doubt; 2a), the EC50 is 11.7 µg/mL in assay [5]; 6.3 µg/mL in [1] (mt4); more than 500 µg/mL in [2] (hut78); 17.9 µg/mL in [6]; more than 250 µg/mL in assay [7]; 1.5 µg/mL in assay [11]. Besides, the EC50 in assay [12] stood at 1.5 µg/mL; in assay [13], 150 µg/mL; in [4] (mt4), 1.53 µg/mL; in [14] it was 0.3 µg/mL. This compound gave an APTT in assay [8] of 4 IU mg-1. For the same compound, the Selectivity index in [9] is recorded as more than 80; in assay [10], more than 327.

For `CCCC(=O)OC/C(=C\C(=O)[O-])O[C@H]1O[C@H](COS(=O)(=O)[O-])[C@@H](O[C@@H]2O[C@@H](C(=O)[O-])[C@@H](O[C@H]3O[C@H](COS(=O)(=O)[O-])[C@@H](O[C@@H]4O[C@@H](C(=O)[O-])[C@@H](O[C@H]5O[C@H](CS(=O)(=O)[O-])[C@@H](O)[C@H](OC(=O)CCC)[C@H]5NS(=O)(=O)[O-])[C@H](OC(=O)CCC)[C@H]4OS(=O)(=O)[O-])[C@H](OC(=O)CCC)[C@H]3NS(=O)(=O)[O-])[C@H](OC(=O)CCC)[C@H]2OS(=O)(=O)[O-])[C@H](OC(=O)CCC)[C@H]1NS(=O)(=O)[O-].[Na+].[Na+].[Na+].[Na+].[Na+].[Na+].[Na+].[Na+].[Na+].[Na+].[Na+]` (stereo in doubt; 4g), the concentration giving a half-maximal response (EC50) in assay [5] came to 0.9 µg/mL; in assay [1] (mt4) it was 0.17 µg/mL; in assay [2] (hut78) it was 31.9 µg/mL; in assay [6], 1.3 µg/mL; in assay [7], 0.7 µg/mL; in [11], 0.3 µg/mL. Moreover, the EC50 in assay [12] was found to be 0.1 µg/mL; in assay [13], 5.9 µg/mL; in assay [14], 0.1 µg/mL. The compound also returned an APTT in assay [8] of 8.5 IU mg-1. For the same compound, the Selectivity index in [9] is reported as more than 2141.

In the case of `CCCCCCCCOC(=O)/C=C(\CO)OC1OC(COS(=O)(=O)[O-])C(OC2OC(C(=O)OCCCCCCCC)C(OC3OC(COS(=O)(=O)[O-])C(OC4OC(C(=O)OCCCCCCCC)C(OC5OC(COS(=O)(=O)[O-])C(O)C(O)C5NS(=O)(=O)[O-])C(O)C4OS(=O)(=O)[O-])C(O)C3NS(=O)(=O)[O-])C(O)C2OS(=O)(=O)[O-])C(O)C1NS(=O)(=O)[O-].[Na+].[Na+].[Na+].[Na+].[Na+].[Na+].[Na+].[Na+]` (stereo in doubt; 7f), the EC50 in [1] (mt4) stood at 1.1 µg/mL; in assay [2] (setting [17]) it was 4 µg/mL; in assay [15] (setting [17]), 18 µg/mL; in assay [4] (setting [16]), 0.7 µg/mL. The compound further had an APTT in [8] of 3 IU mg-1. The Selectivity index is reported as more than 454 in assay [9] and more than 714 in assay [10].

As for `CCCCCCCCOC(=O)/C=C(\CO)OC1OC(COS(=O)(=O)[O-])C(OC2OC(C(=O)OCCCCCCCC)C(OC3OC(COS(=O)(=O)[O-])C(OC4OC(C(=O)OCCCCCCCC)C(OC5OC(COS(=O)(=O)[O-])C(O)C(O)C5NS(=O)(=O)[O-])C(O)C4OS(=O)(=O)[O-])C(O)C3NS(=O)(=O)[O-])C(O)C2OS(=O)(=O)[O-])C(O)C1NS(=O)(=O)[O-].[Na+].[Na+].[Na+].[Na+].[Na+].[Na+].[Na+].[Na+]` (stereo in doubt; 7g), the EC50 in assay [1] (mt4) is 0.5 µg/mL; in assay [2] (hut78), 4 µg/mL; in assay [15] (hut78), 20 µg/mL; in assay [4] (mt4), 0.59 µg/mL. The APTT in assay [8] is listed as 6 IU mg-1. Further, the figures for the Selectivity index in [9] and in [10] were more than 1000 and more than 833, respectively.
